Source: PubChem BioAssay
MrgX1 agonist: human MrgX1 receptor agonism, primary screen; 310,000 compounds, 0.44% hits; AID 588627; B-score at 10 µM; MrgX1-HEK293 cells, Fluo-4 calcium fluorescence, agonist mode; hits give high values; Q96LB2;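 active = calcium response B-score plate-corrected fluorescence ratio at least 3 library SD, with starting fluorescence B-score inside 5 SD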
Target sequence (Q96LB2 whole entry, looked up): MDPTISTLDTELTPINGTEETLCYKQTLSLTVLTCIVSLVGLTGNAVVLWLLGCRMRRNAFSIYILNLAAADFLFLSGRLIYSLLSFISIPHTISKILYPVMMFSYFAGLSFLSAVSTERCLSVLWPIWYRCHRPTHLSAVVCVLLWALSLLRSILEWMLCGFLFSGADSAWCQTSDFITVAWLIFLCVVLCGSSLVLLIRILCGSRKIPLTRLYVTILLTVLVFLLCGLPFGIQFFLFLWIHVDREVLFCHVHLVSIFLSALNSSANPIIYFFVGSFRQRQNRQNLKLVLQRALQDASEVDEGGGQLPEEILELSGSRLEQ
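System – MrgX1-expressing HEK293 cells · Incubation – cells plated overnight, dye loaded 0.5 h 37 °C, 0.5 h room temperature · Technique – kinetic Fluo-4 NW fluorescence of intracellular calcium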
MrgX1 PAM: human MrgX1 positive allosteric modulation, primary screen; MrgX1-HEK293, Fluo-4 calcium flux, FDSS; hits give high values; B-score at 10 µM; 310,000 compounds, 0.63% hits; AID 588675;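 active = plate-corrected calcium response at least 3 library SD above typical, normal starting fluorescence, not activating the receptor alone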;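 also: compound read alongside a low EC10 to EC30 dose of BAM8-22 agonist; peak minus trough fluorescence over baseline measured at the second addition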
RGS4 act: potentiators or activators of RGS4 | AID 463111 | HEK293 M3R/inducible RGS4, carbachol calcium flux Fluo4; hits give low values | 310,000 compounds, 0.92% hits | B-score at 10 µM;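 active = B-score of the integrated calcium signal more than 4 SD below the library mean, with starting fluorescence not abnormally high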;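 also: negative B-score means reduced calcium response which marks RGS4 activation or potentiation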
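System: HEK293 FlpIn-TREx cells, stable M3R, doxycycline-inducible RGS4. Timing: overnight RGS4 induction, 30 min dye load 37 °C, 20 min compound RT. Also added: carbachol, ECmax concentration. Measured by: Fluo4 fluorescence kinetic imaging of calcium. Evaluation: integrated calcium ratio converted to B score.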
MrgX1 antag: blocks BAM8-22 activation of human MrgX1 receptor; 310,000 compounds, 1.3% hits; MRGX1-HEK293 calcium flux, Fluo-4, BAM8-22 antagonism; hits give low values; AID 588676; B-score at 10 µM; Q96LB2;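 active = calcium-response B-score plate-corrected more than 3 library SD below zero, starting fluorescence within 5 deviations, no agonist response on first addition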;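 also: peak minus trough fluorescence over baseline after final BAM8-22 challenge near maximal dose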
RGS4 block: human RGS4 inhibition; P49798; HEK293 M3R/RGS4 inducible, Fluo-4 calcium flux; hits give high values; triggered by carbachol at its EC20; B-score at 10 µM; 310,000 compounds, 0.45% hits; AID 463165;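 active = B-score, a plate-corrected calcium signal, over three deviations above library mean, with baseline fluorescence within five deviations of library mean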;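 also: RGS4 expression induced by doxycycline in cells with stable M3 receptor; B-score is computed from the integrated fluorescence ratio over baseline after carbachol; higher B-score means a larger calcium signal and so more RGS4 inhibition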
* marks the source's active call; other numbers are inactive results; i = inactive; / = no result given. The list is not random: actives were taken first. Their share in the collection is about 3.5%.

SMILES	MrgX1 agonist	MrgX1 PAM	RGS4 act	MrgX1 antag	RGS4 block
CC(C)C[C@@H](COc1ccccc1)N1CCN(CCc2ccccc2)CCC1=O	i	11*	i	i	i
CN1CCC(OC(=O)COc2ccc(Br)cc2)CC1	i	i	-7.5*	i	i
CCOCCc1nnc(NC(=O)C2CCN(C(=O)c3ccco3)CC2)s1	i	i	i	i	i
CCOc1ccc(NC(=O)CN(c2ccc([N+](=O)[O-])cc2)S(=O)(=O)c2ccccc2)cc1	i	i	i	-5.4*	i
CCOc1ccc(C(C)=O)cc1Cc1c(O)nc(N)[nH]c1=O	i	i	i	-5.2*	i
CC1CCCN(C2(O)C(=O)Nc3ccc([N+](=O)[O-])cc32)C1 (stereo not given)	i	i	i	i	i
Cc1cccc(C(=O)NC(=S)NNC(=O)COc2c(C)cccc2C)c1	27*	i	i	i	i
CCCCN(C(=O)c1cc(S(=O)(=O)N2CCCCCC2)ccc1OC)c1c(N)n(CCC)c(=O)[nH]c1=O	i	i	i	i	i
O=C(CSCc1ccccc1)Nc1ccc2c(c1)OCO2	i	i	i	i	i
COCCNC(=O)C(=O)NCCN1CCNCC1	i	i	i	i	i
C/C(=C\C(=O)c1ccc(Cl)s1)N(C)C	i	9.2*	i	i	i
CN1C(=O)/C(=C\C=C2/CCCN2C)N(C)C1=S	i	i	i	i	i
COc1cccc(NC(=O)CSC(N)=O)c1	i	i	i	i	i
C/C(=N\NC(=S)NC1CCCCC1)c1cccc(C(F)(F)F)c1	i	i	i	i	i
CCC(C)(C)n1nnnc1C(c1ccc(C)cc1)N1CCC(C)CC1 (stereo not given)	i	i	i	i	i
C=C(C)C(=O)N1CC2(CC(c3cccc(NC(=O)/C(C)=C\C)c3)=NO2)C[C@H]1C(N)=O (stereo not given in full)	i	i	i	-4.8*	i
COc1cccc(/C=C/C(=O)OCC(=O)c2ccc3c(c2)NC(=O)CO3)c1OC	i	11*	i	i	i
CCC1=NN2C(=N)/C(=C\c3cccn3-c3cccc(Cl)c3)C(=O)N=C2S1	i	11*	i	i	i
COc1ccc(CNC(=O)c2ccc(CS(=O)(=O)Cc3ccccc3F)o2)cc1	i	i	i	i	i
COc1ccc(CCNc2oc(COc3ccccc3Cl)nc2C#N)cc1OC	i	i	-7.3*	i	i
Cc1cc(C)n2nc3nc(N4CCCCC4)nc(-c4ccco4)c3c2n1	i	i	i	-4.7*	i
Cc1ccnc(N/C=C(\C#N)c2nc(-c3cccc(Br)c3)cs2)c1	36*	i	i	i	i
COc1ccc(NC(=O)C2=CCN(S(=O)(=O)c3ccccc3)CC2)cc1OC	i	i	i	i	i
CCOC(=O)c1[nH]c2ccc(OC)cc2c1NC(=O)C(C)N1CCSCC1 (stereo not given)	/	/	i	/	i
Cc1ccc(S(=O)(=O)N2CCCCC2)cc1NC(=O)COc1ccccc1F	i	i	i	i	i
SMILES	MrgX1 agonist	MrgX1 PAM	RGS4 act	MrgX1 antag	RGS4 block
Nc1cccc(Oc2ccc3c(c2)C(=O)N(CC2CCCO2)C3=O)c1 (stereo not given)	i	i	i	i	i
CC1CCN(CCOc2cccc(Br)c2)CC1	i	i	i	i	i
CCOC(=O)c1cc(C)sc1NC(=O)CSC1=NCCS1	i	i	i	i	i
O=C(COC(=O)c1ccc(-c2ccc([N+](=O)[O-])cc2)o1)NC(=O)NC1CCCCC1	i	i	-7*	i	i
CCCCOc1ccc(C(=O)NN2CCOCC2)cc1	i	i	i	i	i
Cc1ccc(C(=O)c2no[n+]([O-])c2C(=O)c2ccc(C)cc2)cc1	31*	i	-8.8*	i	i
CC(=O)Nc1ccc(S(=O)(=O)NCCC(=O)OCc2csc(CC(=O)Nc3ccccc3C)n2)cc1	i	i	i	-4.5*	i
O=[N+]([O-])c1ccc(N/N=C/c2c[nH]c3ccccc23)cc1	i	i	i	-9.1*	i
